From publication PMC2831464 (Clinical cancer research : an official journal of the …, 2010)
Values joined by “and” are separate entries in the source; they are usually repeats but may differ in a detail not shown here. Equal values may be shown once. “Also recorded” adds a separate entry of the source.

Legend:
CYP3A4 = conditions: in-vitro data; cited from earlier work
UGT1A1 = conditions: cited from earlier work
[1] = Plasma pharmacokinetics of AR-67 lactone and carboxylate; format: in vivo, human; conditions: for Cmax, total: observed at 45 min of 1-hr infusion
Method in brief: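 Test compound was given as a 1-h IV infusion daily × 5. Heparinized blood was drawn on days 1 and 4 of cycle 1: pre-dose, 5, 45 and 65 min, and 1.5, 2, 4, 6, 8 and 24 h after infusion start. Plasma lactone and carboxylate were quantified by validated HPLC-fluorescence. Parameters were noncompartmental. Cmax was the observed 45-min value. Half-life required ≥3 elimination-phase points.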

[2] = Exposure-toxicity relationship, sigmoid E-max model; format: in vivo, human
Method in brief: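 Patients received a 1-h IV infusion of test compound daily × 5 every 21 days. Toxicity measure was the cycle 1 nadir of ANC and platelets, expressed as % decrease. Exposure metrics were total test compound AUC (day 1, cycle 1) and administered daily dosage level. Total rather than lactone parameters were used.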

[3] = system: refractory solid malignancies; assay: Tumor response per RECIST v1.0; format: in vivo, human
[4] = day 1 cycle 1, 1.2 mg/m^2 (n=2), mean
[5] = day 1 cycle 1, 1.67 mg/m^2 (n=3), mean
[6] = day 1 cycle 1, 2.34 mg/m^2 (n=3), mean
[7] = day 1 cycle 1, 3.23 mg/m^2 (n=3), mean
[8] = day 1 cycle 1, 4.5 mg/m^2 (n=1)
[9] = day 1 cycle 1, 6.3 mg/m^2 (n=1)
[10] = day 1 cycle 1, 7.5 mg/m^2 (n=7), mean
[11] = day 1 cycle 1, 8.9 mg/m^2 (n=4), mean
[12] = day 1 cycle 1, 12.4 mg/m^2 (n=2), mean
[13] = day 4 cycle 1, 1.2 mg/m^2 (n=1)
[14] = day 4 cycle 1, 1.67 mg/m^2 (n=3), mean
[15] = day 4 cycle 1, 2.34 mg/m^2 (n=3), mean
[16] = day 4 cycle 1, 3.23 mg/m^2 (n=3), mean
[17] = day 4 cycle 1, 4.5 mg/m^2 (n=1)
[18] = day 4 cycle 1, 6.3 mg/m^2 (n=1)
[19] = day 4 cycle 1, 7.5 mg/m^2 (n=7), mean
[20] = day 4 cycle 1, 8.9 mg/m^2 (n=4), mean
[21] = day 4 cycle 1, 12.4 mg/m^2 (n=2), mean
[22] = cycle 1, all patients, sigmoid E-max model
[23] = total AR-67 AUC day 1 of cycle 1, sigmoid E-max model

SMILES: CC[C@@]1(O)C(=O)OCc2c1cc1n(c2=O)Cc2c-1nc1ccc(O)cc1c2[Si](C)(C)C(C)(C)C [AR-67, 7-t-butyldimethylsilyl-10-hydroxycamptothecin]
- substrate for CYP3A4 (CYP3A4): is a substrate
- UGT1A1 mediated glucuronidation (UGT1A1): does not undergo
- clearance with increasing dosage ([1]; 1.2–12.4 mg/m^2/day): clearance was constant
- decrease in AUC between days 1 and 4 ([1]; all patients, dexamethasone co-treatment): ~ 20%
- drug accumulation on day 4 ([1]; daily × 5 dosing, cycle 1): No drug accumulation was observed; also recorded: no evidence of accumulation
- Clearancetotal [1, 4]: 13.8 L/hr/m^2
- Lactone AUC(0−∞) [1, 4]: 81 ng·h/mL
- Total AUC(0−∞) [1, 4]: 88 ng·h/mL
- Vss, total [1, 4]: 7.4 L/m^2
- Cmax, total [1, 4]: 77.6 ng/mL
- Clearancetotal [1, 5]: 13.2 L/hr/m^2
- Lactone AUC(0−∞) [1, 5]: 117 ng·h/mL
- Total AUC(0−∞) [1, 5]: 128 ng·h/mL
- Vss, total [1, 5]: 13.1 L/m^2
- Cmax, total [1, 5]: 96.9 ng/mL
- Clearancetotal [1, 6]: 14.1 L/hr/m^2
- Lactone AUC(0−∞) [1, 6]: 186 ng·h/mL
- Total AUC(0−∞) [1, 6]: 201 ng·h/mL
- Vss, total [1, 6]: 13.5 L/m^2
- Cmax, total [1, 6]: 158.9 ng/mL
- Clearancetotal [1, 7]: 11.6 L/hr/m^2
- Lactone AUC(0−∞) [1, 7]: 269 ng·h/mL
- Total AUC(0−∞) [1, 7]: 290 ng·h/mL
- Vss, total [1, 7]: 9.6 L/m^2
- Cmax, total [1, 7]: 221.9 ng/mL
- Clearancetotal [1, 8]: 21 L/hr/m^2
- Lactone AUC(0−∞) [1, 8]: 179 ng·h/mL
- Total AUC(0−∞) [1, 8]: 214 ng·h/mL
- Vss, total [1, 8]: 32.7 L/m^2
- Cmax, total [1, 8]: 117.8 ng/mL
- Clearancetotal [1, 9]: 12.9 L/hr/m^2
- Lactone AUC(0−∞) [1, 9]: 334 ng·h/mL
- Total AUC(0−∞) [1, 9]: 490 ng·h/mL
- Vss, total [1, 9]: 51.6 L/m^2
- Cmax, total [1, 9]: 168.5 ng/mL
- Clearancetotal [1, 10]: 13.1 L/hr/m^2
- Lactone AUC(0−∞) [1, 10]: 498 ng·h/mL
- T(1/2)total [1, 10]: 1.4 h
- Total AUC(0−∞) [1, 10]: 581 ng·h/mL
- Vss, total [1, 10]: 18.7 L/m^2
- Cmax, total [1, 10]: 349.7 ng/mL
- Clearancetotal [1, 11]: 18.9 L/hr/m^2
- Lactone AUC(0−∞) [1, 11]: 471 ng·h/mL
- T(1/2)total [1, 11]: 1.6 h
- Total AUC(0−∞) [1, 11]: 502 ng·h/mL
- Vss, total [1, 11]: 30.1 L/m^2
- Cmax, total [1, 11]: 290.6 ng/mL
- Clearancetotal [1, 12]: 15.8 L/hr/m^2
- Lactone AUC(0−∞) [1, 12]: 686 ng·h/mL
- T(1/2)total [1, 12]: 1.1 h
- Total AUC(0−∞) [1, 12]: 786 ng·h/mL
- Vss, total [1, 12]: 18.1 L/m^2
- Cmax, total [1, 12]: 464.7 ng/mL
- Clearancetotal ([1]; day 1 cycle 1, All dosage levels (N=26), mean): 14.5 ±4.1 L/hr/m^2 and 14.5 L/hr/m^2
- T(1/2)total ([1]; day 1 cycle 1, All dosage levels, mean): 1.4 h
- Clearancetotal [1, 13]: 23.6 L/hr/m^2
- Lactone AUC(0−∞) [1, 13]: 49 ng·h/mL
- Total AUC(0−∞) [1, 13]: 51 ng·h/mL
- Vss, total [1, 13]: 15.6 L/m^2
- Cmax, total [1, 13]: 51.6 ng/mL
- Clearancetotal [1, 14]: 16.7 L/hr/m^2
- Lactone AUC(0−∞) [1, 14]: 109 ng·h/mL
- Total AUC(0−∞) [1, 14]: 115 ng·h/mL
- Vss, total [1, 14]: 16.3 L/m^2
- Cmax, total [1, 14]: 74.6 ng/mL
- Clearancetotal [1, 15]: 15.3 L/hr/m^2
- Lactone AUC(0−∞) [1, 15]: 137 ng·h/mL
- Total AUC(0−∞) [1, 15]: 154 ng·h/mL
- Vss, total [1, 15]: 7.9 L/m^2
- Cmax, total [1, 15]: 137.8 ng/mL
- Clearancetotal [1, 16]: 13.3 L/hr/m^2
- Lactone AUC(0−∞) [1, 16]: 236 ng·h/mL
- Total AUC(0−∞) [1, 16]: 255 ng·h/mL
- Vss, total [1, 16]: 10.6 L/m^2
- Cmax, total [1, 16]: 195 ng/mL
- Clearancetotal [1, 17]: 24.2 L/hr/m^2
- Lactone AUC(0−∞) [1, 17]: 149 ng·h/mL
- Total AUC(0−∞) [1, 17]: 186 ng·h/mL
- Vss, total [1, 17]: 45.3 L/m^2
- Cmax, total [1, 17]: 82.5 ng/mL
- Clearancetotal [1, 18]: 14.7 L/hr/m^2
- Lactone AUC(0−∞) [1, 18]: 327 ng·h/mL
- Total AUC(0−∞) [1, 18]: 429 ng·h/mL
- Vss, total [1, 18]: 35.3 L/m^2
- Cmax, total [1, 18]: 166.4 ng/mL
- Clearancetotal [1, 19]: 16.8 L/hr/m^2
- Lactone AUC(0−∞) [1, 19]: 411 ng·h/mL
- T(1/2)total [1, 19]: 1.8 h
- Total AUC(0−∞) [1, 19]: 478 ng·h/mL
- Vss, total [1, 19]: 25.6 L/m^2
- Cmax, total [1, 19]: 308.6 ng/mL
- Clearancetotal [1, 20]: 18.6 L/hr/m^2
- Lactone AUC(0−∞) [1, 20]: 397 ng·h/mL
- T(1/2)total [1, 20]: 1.4 h
- Total AUC(0−∞) [1, 20]: 507 ng·h/mL
- Vss, total [1, 20]: 27.5 L/m^2
- Cmax, total [1, 20]: 276.7 ng/mL
- Clearancetotal [1, 21]: 19.8 L/hr/m^2
- Lactone AUC(0−∞) [1, 21]: 551 ng·h/mL
- T(1/2)total [1, 21]: 1.7 h
- Total AUC(0−∞) [1, 21]: 663 ng·h/mL
- Vss, total [1, 21]: 28.9 L/m^2
- Cmax, total [1, 21]: 358.5 ng/mL
- Clearancetotal ([1]; day 4 cycle 1, All dosage levels (N=25), mean): 17.4 ±5.2 L/hr/m^2 and 17.4 L/hr/m^2
- T(1/2)total ([1]; day 4 cycle 1, All dosage levels, mean): 1.6 h
- lactone form as share of the total AR-67 AUC (lactone + carboxylate) ([1]; human plasma, mean (±SD)): 87.5% and ~ 87.5%
- increase of mean clearance of total AR-67 from day 1 to day 4 ([1]; p=0.0031, Wilcoxon signed rank): 20%
- elimination half-life ([1]; patients, iv): ~ 1.4 hr
- elimination profile ([1]; plasma, MTD cohort): bi-exponential profile
- share of the total concentration in the lactone form ([1]; plasma, at each time point, all patients): Greater than 80%
- dosage level ED50 (95% CI) for % decrease in ANC [2, 22]: 6.1 (4.3 – 8.7) mg/m^2
- dosage level ED50 (95% CI) for % decrease in platelets [2, 22]: 4.9 (3.2 – 7.6) mg/m^2
- AUC ED50 (95% CI) for % decrease in ANC [2, 23]: 323.6 (231.9 – 451.6) hr*ng/mL
- AUC ED50 (95% CI) for % decrease in platelets [2, 23]: 364.2 (249.4 – 531.9) hr*ng/mL
- subjects with stable disease ([3]; 22 subjects evaluable): Four
- duration of prolonged partial response ([3]; one patient): > 16 months
- response per RECIST v1.0 ([3]; one subject, squamous cell carcinoma of the lung (NSCLC), dosage level 5.5, ten cycles): prolonged partial response
- time after end of cycle 10 with partial response maintained ([3]; recurrent NSCLC patient, 10 cycles, as of this writing): ≥ 7 months
